Source: ChEMBL document CHEMBL2385036, “Peptaibols, tetramic acid derivatives, isocoumarins, and sesquiterpenes from a Bionectria sp. (MSX 47401)” (J Nat Prod, 2013)
Converted amounts (≈) assume the structure as drawn. The source made the active and inactive calls. No cut-off for these calls is given here.

Key:
SF-268 = assay: Cytotoxicity against human SF268 cells after 72 hrs by MTS assay; type: functional, cell-based
Method in brief: (§1)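 Cell lines were MCF-7 human breast carcinoma (Karmanos Cancer Center), NCI-H460 human large cell lung carcinoma (ATCC HTB-177) and SF-268 human astrocytoma (NCI Developmental Therapeutics Program). The cytotoxicity protocol followed an earlier report.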

MCF7 = assay: Cytotoxicity against human MCF7 cells after 72 hrs by MTS assay; type: functional, cell-based; method in brief: as §1
NCI-H460 = assay: Cytotoxicity against human NCI-H460 cells after 72 hrs by MTS assay; type: functional, cell-based; method in brief: as §1
Aspergillus niger = assay: Antifungal activity against Aspergillus niger after 7 days by broth microdilution method; type: functional; conditions: 168 h
Method in brief: (§2)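 MIC by broth method: cultures diluted 10- to 100,000-fold in growth medium, with both undiluted cultures and the dilutions used as inocula; each measurement run in duplicate.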

Cryptococcus neoformans = assay: Antifungal activity against Cryptococcus neoformans after 7 days by broth microdilution method; type: functional; conditions: 168 h; method in brief: as §2
Candida albicans = assay: Antifungal activity against Candida albicans after 7 days by broth microdilution method; type: functional; conditions: 168 h; method in brief: as §2
Staphylococcus aureus [1] = assay: Antimicrobial activity against methicillin-resistant Staphylococcus aureus GU 52300 after 7 days by broth microdilution method; type: functional; conditions: GU 52300, 168 h
Method in brief: (§3)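 MIC read-out; inocula were undiluted cultures plus cultures diluted 10- to 100,000-fold in growth medium. All measurements were run in duplicate.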

Staphylococcus aureus [2] = assay: Antimicrobial activity against methicillin-resistant Staphylococcus aureus GU 53016 after 7 days by broth microdilution method; type: functional; conditions: GU 53016, 168 h; method in brief: as §3
Staphylococcus aureus [3] = assay: Antimicrobial activity against methicillin-resistant Staphylococcus aureus GU 36361 after 7 days by broth microdilution method; type: functional; conditions: GU 36361, 168 h; method in brief: as §3
Staphylococcus aureus [4] = assay: Antimicrobial activity against methicillin-resistant Staphylococcus aureus GU 34380 after 7 days by broth microdilution method; type: functional; conditions: GU 34380, 168 h; method in brief: as §3
Staphylococcus aureus [5] = assay: Antimicrobial activity against methicillin-resistant Staphylococcus aureus GU 34864 after 7 days by broth microdilution method; type: functional; conditions: GU 34864, 168 h; method in brief: as §3
Staphylococcus aureus [6] = assay: Antimicrobial activity against methicillin-resistant Staphylococcus aureus ATCC 43300 after 7 days by broth microdilution method; type: functional; conditions: ATCC 43300, 168 h; method in brief: as §3
Staphylococcus aureus [7] = assay: Antimicrobial activity against methicillin-resistant Staphylococcus aureus DA 1 after 7 days by broth microdilution method; type: functional; conditions: DA 1, 168 h; method in brief: as §3
Staphylococcus aureus [8] = assay: Antimicrobial activity against Staphylococcus aureus ATCC 6538 after 7 days by broth microdilution method; type: functional; conditions: ATCC 6538, 168 h; method in brief: as §3

| Compound | Activity (SF-268) | Activity (MCF7) | Activity (NCI-H460) | MIC (Aspergillus niger) [µg/mL] | MIC (Cryptococcus neoformans) [µg/mL] | MIC (Candida albicans) [µg/mL] | MIC (Staphylococcus aureus [1]) [µg/mL] | MIC (Staphylococcus aureus [2]) [µg/mL] | MIC (Staphylococcus aureus [3]) [µg/mL] | MIC (Staphylococcus aureus [4]) [µg/mL] | MIC (Staphylococcus aureus [5]) [µg/mL] | MIC (Staphylococcus aureus [6]) [µg/mL] | MIC (Staphylococcus aureus [7]) [µg/mL] | MIC (Staphylococcus aureus [8]) [µg/mL] | IC50 (SF-268; SF-268, 72 h) [µM] | IC50 (MCF7; MCF7, 72 h) [µM] | IC50 (NCI-H460; NCI-H460, 72 h) [µM] |
| --- | --- | --- | --- | --- | --- | --- | --- | --- | --- | --- | --- | --- | --- | --- | --- | --- | --- |
| CC(CCCCCCCCC(=O)CCCCCCCCCC(O)CO[C@@H]1O[C@H](CO)[C@@H](O)[C@H](O)[C@@H]1O)C(=O)C1=C(O)C(Cc2ccc(O)cc2)NC1=O (some centres not stated) [VIRGINEONE] | inactive | inactive | inactive | 14.4 (≈ 19.2 µM) | 14.4 (≈ 19.2 µM) | 14.4 (≈ 19.2 µM) | 7.2 (≈ 9.6 µM) | 7.2 (≈ 9.6 µM) | 7.2 (≈ 9.6 µM) | 7.2 (≈ 9.6 µM) | 7.2 (≈ 9.6 µM) | 7.2 (≈ 9.6 µM) | 7.2 (≈ 9.6 µM) | 7.2 (≈ 9.6 µM) | – | – | – |
| CC(CCCCCCCCC(=O)CCCCCCCCC[C@@H](O)CO)C(=O)C1=C(O)[C@H](Cc2ccc(O)cc2)NC1=O (some centres not stated) [VIRGINEONE AGLYCONE] | inactive | inactive | inactive | > 88 | > 88 | > 88 | 5.5 (≈ 9.36 µM) | 2.8 (≈ 4.76 µM) | 5.5 (≈ 9.36 µM) | 2.8 (≈ 4.76 µM) | 2.8 (≈ 4.76 µM) | 2.8 (≈ 4.76 µM) | 2.8 (≈ 4.76 µM) | 2.8 (≈ 4.76 µM) | – | – | – |
| CC[C@H](C)[C@@H](NC(=O)[C@@](C)(CC)NC(=O)[C@@H]1C[C@@H](O)CN1C(=O)C(C)(C)NC(=O)[C@@](C)(CC)NC(=O)C(C)(C)NC(=O)[C@@H]1C[C@@H](O)CN1C(=O)[C@@](C)(CC)NC(=O)[C@H](CC(C)C)NC(=O)[C@@H]1C[C@@H](O)CN1C(=O)[C@](C)(CC)NC(=O)[C@H](CC(C)C)NC(=O)[C@@H]1C[C@@H](O)CN1C(=O)C(C)(C)NC(C)=O)C(=O)O[C@@H]([C@H](O)[C@H](O)CO)[C@H](O)CO [CLONOSTACHIN] | – | – | – | > 118 | > 118 | > 118 | > 118 | > 118 | > 118 | > 118 | > 118 | > 118 | > 118 | > 118 | – | – | – |
| C[C@@H]1[C@H](O)[C@@H](C)/C=C/C=C/C=C/C=C/C=C/C=C/C=C/[C@H](O[C@@H]2O[C@H](C)[C@@H](O)[C@H](N)[C@@H]2O)C[C@@H]2O[C@](O)(C[C@@H](O)C[C@@H](O)[C@H](O)CC[C@@H](O)C[C@@H](O)CC(=O)O[C@H]1C)C[C@H](O)[C@H]2C(=O)O [AMPHOTERICIN B] | – | – | – | 100 (≈ 108 µM) | 25 (≈ 27.1 µM) | 25 (≈ 27.1 µM) | – | – | – | – | – | – | – | – | – | – | – |
| CN[C@H](CC(C)C)C(=O)N[C@H]1C(=O)N[C@@H](CC(N)=O)C(=O)N[C@H]2C(=O)N[C@H]3C(=O)N[C@H](C(=O)N[C@H](C(=O)O)c4cc(O)cc(O)c4-c4cc3ccc4O)[C@H](O)c3ccc(c(Cl)c3)Oc3cc2cc(c3O[C@@H]2O[C@H](CO)[C@@H](O)[C@H](O)[C@H]2O[C@H]2C[C@](C)(N)[C@H](O)[C@H](C)O2)Oc2ccc(cc2Cl)[C@H]1O [VANCOMYCIN] | – | – | – | – | – | – | – | 0.38 (≈ 0.262 µM) | 0.75 (≈ 0.518 µM) | – | 0.38 (≈ 0.262 µM) | 0.25 (≈ 0.173 µM) | 0.25 (≈ 0.173 µM) | 0.25 (≈ 0.173 µM) | – | – | – |
| CC(CCCCCCCCC(=O)CCCCCCCCC[C@@H](O)CO[C@@H]1O[C@H](CO)[C@@H](O)[C@H](O)[C@H]1O)C(=O)C1=C(O)C(Cc2ccc(O)cc2)=NC1=O (some centres not stated) | inactive | inactive | inactive | > 55 | > 55 | > 55 | 28 (≈ 37.4 µM) | 28 (≈ 37.4 µM) | 28 (≈ 37.4 µM) | 14 (≈ 18.7 µM) | 14 (≈ 18.7 µM) | 14 (≈ 18.7 µM) | 14 (≈ 18.7 µM) | 14 (≈ 18.7 µM) | – | – | – |
| CC[C@H](C)[C@@H](NC(=O)[C@@](C)(CC)NC(=O)[C@@H]1C[C@@H](O)CN1C(=O)[C@@](C)(CC)NC(=O)[C@@](C)(CC)NC(=O)C(C)(C)NC(=O)[C@@H]1C[C@@H](O)CN1C(=O)[C@@](C)(CC)NC(=O)[C@H](CC(C)C)NC(=O)[C@@H]1C[C@@H](O)CN1C(=O)[C@](C)(CC)NC(=O)[C@H](CC(C)C)NC(=O)[C@@H]1C[C@@H](O)CN1C(=O)C(C)(C)NC(C)=O)C(=O)O[C@@H]([C@H](O)[C@H](O)CO)[C@H](O)CO | – | – | – | > 118 | > 118 | > 118 | > 118 | > 118 | > 118 | > 118 | > 118 | > 118 | > 118 | > 118 | – | – | – |
| CC(=O)c1coc(=O)c2c(O)cc(O)c(C)c12 | – | – | – | – | – | – | – | – | – | – | – | – | – | – | > 10 | > 10 | > 10 |
| CC1=CC[C@H]([C@](C)(O)CCC(O)C(C)(C)O)CC1 (some centres not stated) | – | – | – | > 118 | > 118 | > 118 | > 118 | > 118 | > 118 | > 118 | > 118 | > 118 | > 118 | > 118 | – | – | – |
